From ChEMBL document CHEMBL1156905, “N-heterocyclic derived M1 positive allosteric modulators” (Bioorg Med Chem Lett, 2010)
Activity calls are given as the source filed them. No cut-off for these calls is given here.

Tests used:
[1] = molecular target: T1, Muscarinic acetylcholine receptor M1 (Homo sapiens) (UniProt P11229); experiment: Allosteric modulator activity at human muscarinic M1 receptor expressed in CHO cells assessed as potentiation of acetylcholine-induced calcium mobilization by FLIPR assay; type: functional, cell-based
T1 sequence (whole entry): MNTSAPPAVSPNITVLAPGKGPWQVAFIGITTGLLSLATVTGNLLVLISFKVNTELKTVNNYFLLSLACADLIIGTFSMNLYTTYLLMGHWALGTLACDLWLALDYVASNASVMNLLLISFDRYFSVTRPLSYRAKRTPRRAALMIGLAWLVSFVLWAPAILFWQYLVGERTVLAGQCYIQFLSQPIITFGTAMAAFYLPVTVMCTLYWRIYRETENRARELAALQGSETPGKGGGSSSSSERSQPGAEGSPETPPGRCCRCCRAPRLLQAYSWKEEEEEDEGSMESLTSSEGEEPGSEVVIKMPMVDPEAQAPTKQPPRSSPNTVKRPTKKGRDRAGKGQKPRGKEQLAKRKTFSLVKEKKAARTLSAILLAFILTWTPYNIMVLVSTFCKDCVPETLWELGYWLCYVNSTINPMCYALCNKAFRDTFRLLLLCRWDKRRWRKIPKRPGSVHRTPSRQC

[2] = Fraction unbound in rat plasma; type: ADME, cell-free
In short: (§1)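 Binding in rat and human serum/plasma measured by equilibrium dialysis.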

Homo sapiens [3] = species: Homo sapiens; experiment: Protein binding in human plasma; settings: read-out: PPB (converted)
Plasma = experiment: Fraction unbound in human plasma; type: ADME, cell-free; in short: as §1
[4] = Protein binding in rat plasma; type: ADME, cell-free; settings: read-out: PPB (converted); in short: as §1
Homo sapiens [5] = species: Homo sapiens; experiment: Protein binding in human plasma; settings: read-out: PPB (converted); remark: listed apart in the source
[6] = Ratio of drug level in brain to plasma in Sprague-Dawley rat at 10 mg/kg, po; type: ADME, organism-based; set-up: dose 10 mg/kg, route oral
In short: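 Sprague–Dawley rats dosed orally at 10 mg/kg in 0.5% methocel; brain to plasma level ratio; interanimal variability under 20%.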

[7] = Ratio of drug level in rat cerebrospinal fluid to unbound fraction in rat plasma; type: ADME, CSF/Plasma; settings: in vivo
Homo sapiens [8] = species: Homo sapiens; experiment: Fraction unbound in human plasma
[9] = Plasma concentration in ip dosed mouse after 24 hrs
Mus musculus = experiment: Reversal of cognitive deficits in contextual fear conditioning in mouse at 10 mg/kg, ip after 24 hrs in presence of Scopolamine; type: functional, organism-based; set-up: dose 10 mg/kg
In short: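 Mouse contextual fear conditioning (episodic memory model); mice given scopolamine before exposure to novel environment; test agent 10 mg/kg ip; reversal compared with scopolamine-alone group; plasma levels sampled.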

[10] = molecular target: T1, Muscarinic acetylcholine receptor M1 (Homo sapiens); experiment: Allosteric modulator activity at human muscarinic M1 receptor expressed in CHO cells assessed as potentiation of acetylcholine-induced calcium mobilization at 1 uM by FLIPR assay; type: functional, cell-based
In short: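 CHO cells expressing human M1; acetylcholine dose response run with fixed 1 µM potentiator (also 0.01–100 µM series), calcium mobilization by FLIPR; fold left-shift of acetylcholine curve recorded.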

[11] = molecular target: T1, Muscarinic acetylcholine receptor M1 (Homo sapiens); experiment: Agonist activity at human muscarinic M1 receptor expressed in CHO cells assessed as potentiation of acetylcholine-induced calcium mobilization at >= 10 uM by FLIPR assay; type: functional, cell-based

## Cc1ccnn1-c1ccc(Cn2cc(C(=O)O)c(=O)c3c(F)cccc32)cc1
[1]
  Activity: 2900 nM

## O=C(O)c1cn(Cc2ccc(-n3nnc4ccccc43)cc2)c2cccc(F)c2c1=O
[1]
  Activity: 228 nM

## O=C(O)c1cn(Cc2ccc(-n3ccc4ncccc43)cc2)c2cccc(F)c2c1=O
[1]
  Activity: 150 nM

## O=C(O)c1cn(Cc2ccc(-n3ccc4ccccc43)cc2)c2cccc(F)c2c1=O
[1]
  Activity: 250 nM

## O=C(O)c1cn(Cc2ccc(-n3cnc4ccccc43)cc2)c2cccc(F)c2c1=O
[1]
  Activity: 96 nM
[2]
  fraction unbound: 0.039
Homo sapiens [3]
  fraction unbound: 0.084
Plasma
  Fu: 9%

## Cc1nccn1-c1ccc(Cn2cc(C(=O)O)c(=O)c3c(F)cccc32)cc1
[1]
  Activity: 920 nM

## Cc1cn(-c2ccc(Cn3cc(C(=O)O)c(=O)c4c(F)cccc43)cc2)cn1
[1]
  Activity: 140 nM
Homo sapiens [3]
  fraction unbound: 0.111

## O=C(O)c1cn(Cc2ccc(-n3ccc4cnccc43)cc2)c2cccc(F)c2c1=O
[1]
  Activity: 160 nM
Homo sapiens [3]
  fraction unbound: 0.031

## O=C(O)c1cn(Cc2ccc(-n3cccn3)cc2)c2cccc(F)c2c1=O
[4]
  fraction unbound: 0.116
Homo sapiens [5]
  fraction unbound: 0.116
[6]
  Kp: 0.04
[7]
  Ratio: 0.05
[1]
  Activity: 94 nM
Homo sapiens [8]
  fraction unbound: 0.1
[2]
  fraction unbound: 0.1

## COc1ccc(Cn2cc(C(=O)O)c(=O)c3ccccc32)cc1
[1]
  Activity: 660 nM

## O=C(O)c1cn(Cc2ccc(-n3ccnc3)cc2)c2cccc(F)c2c1=O
[1]
  Activity: 110 nM
Homo sapiens [3]
  fraction unbound: 0.162

## O=C(O)c1cn(Cc2ccc(-n3cccn3)cc2)c2c(F)ccc(F)c2c1=O
[6]
  Kp: 0.03
[9]
  concentration at 24 h: 9 µM
[7]
  Ratio: 0.1
[1]
  Activity: 171 nM
Mus musculus
  Activity: Active
[10]
  fold change (FC): 46
Homo sapiens [3]
  fraction unbound: 0.043
[11]
  Activity: Active

## Cc1nn(-c2ccc(Cn3cc(C(=O)O)c(=O)c4c(F)cccc43)cc2)c2ccccc12
[1]
  Activity: 620 nM

## O=C(O)c1cn(Cc2ccc(-n3cccn3)cc2)c2c(F)cccc2c1=O
[1]
  Activity: 96 nM

## Cc1ccn(-c2ccc(Cn3cc(C(=O)O)c(=O)c4c(F)cccc43)cc2)n1
[4]
  fraction unbound: 0.057
Homo sapiens [5]
  fraction unbound: 0.057
[1]
  Activity: 36 nM

## O=C(O)c1cn(Cc2ccc(-n3cccn3)cn2)c2c(F)cccc2c1=O
[1]
  Activity: 1400 nM

## O=C(O)c1cn(Cc2ccc(N3CCOC3=O)cc2)c2cccc(F)c2c1=O
[4]
  fraction unbound: 0.116
Homo sapiens [5]
  fraction unbound: 0.224
[1]
  Activity: 500 nM

## O=C(O)c1cn(Cc2ccc(-n3ccc4cccnc43)cc2)c2cccc(F)c2c1=O
[1]
  Activity: 90 nM

## O=C(O)c1cn(Cc2ccc(-n3cccn3)nn2)c2c(F)cccc2c1=O
[1]
  Activity: 24000 nM

## O=C(O)c1cn(Cc2ccc(-n3cccc3)cc2)c2cccc(F)c2c1=O
[4]
  fraction unbound: 0.003
Homo sapiens [5]
  fraction unbound: 0.003
[1]
  Activity: 181 nM

## O=C(O)c1cn(Cc2ccc(-n3cccn3)nc2)c2c(F)cccc2c1=O
[1]
  Activity: 864 nM

## O=C(O)c1cn(Cc2ccc(-n3ccc(C(F)(F)F)n3)cc2)c2cccc(F)c2c1=O
[1]
  Activity: 290 nM

## O=C(O)c1cn(Cc2ccc(-n3cnc(-c4ccccc4)c3)cc2)c2cccc(F)c2c1=O
[1]
  Activity: 39 nM

## O=C(O)c1cn(Cc2ccc(N3CCCC3=O)cc2)c2cccc(F)c2c1=O
[1]
  Activity: 2500 nM
